Results: ChEMBL document CHEMBL1126593, “Inactivation of monoamine oxidase B by analogues of the anticonvulsant agent milacemide (2-(n-pentylamino)acetamide)” (J Med Chem, 1993)

Columns and labels:
[1] = target: T1, Amine oxidase [flavin-containing] B (Bos taurus, UniProt P56560); test: Kinetic constant was calculated by inhibition of monoamino oxidase B (MAO B)
T1 sequence (P56560 whole entry): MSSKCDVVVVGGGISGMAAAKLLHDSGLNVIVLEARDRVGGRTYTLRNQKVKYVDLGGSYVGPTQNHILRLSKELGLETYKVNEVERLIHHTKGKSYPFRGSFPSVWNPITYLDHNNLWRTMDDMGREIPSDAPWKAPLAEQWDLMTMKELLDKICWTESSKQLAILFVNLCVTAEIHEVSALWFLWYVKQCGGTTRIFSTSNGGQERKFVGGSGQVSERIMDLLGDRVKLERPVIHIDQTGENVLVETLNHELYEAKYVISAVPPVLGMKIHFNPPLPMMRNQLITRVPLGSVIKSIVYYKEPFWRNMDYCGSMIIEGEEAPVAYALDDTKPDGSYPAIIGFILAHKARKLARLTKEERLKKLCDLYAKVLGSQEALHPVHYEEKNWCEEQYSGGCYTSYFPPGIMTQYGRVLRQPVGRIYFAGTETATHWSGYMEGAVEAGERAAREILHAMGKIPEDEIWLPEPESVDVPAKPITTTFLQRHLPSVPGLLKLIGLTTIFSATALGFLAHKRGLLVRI
Outline: (§1)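 Bovine liver MAO B (isolated by published method), 25 °C, 100 mM Tris-HCl pH 9.00. Enzyme incubated with several inactivator concentrations; aliquots withdrawn periodically and residual activity read by benzylamine oxidation (OD change at 250 nm). Irreversibility tested by 24 h dialysis against Tris-HCl pH 9.0.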

[2] = target: T1, Amine oxidase [flavin-containing] B; test: Kinetic constant (KI) was calculated by inhibition of monoamino oxidase B (MAO B); outline: as §1
[3] = Ratio is Kinetic constant (Kcat) / Inactivation constant (Kinact) of the MAO B
Outline: (§2)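 Turnover from H2O2 release: bovine MAO B with amine at several concentrations in 100 mM Tris-HCl pH 9.00, 25 °C, 90 s (1–2 min for some); leuco crystal violet/horseradish peroxidase in acetate pH 4.5 added, A596 converted via extinction coefficient. Km and kcat from Hanes plots; ratio is kcat over kinact from time-dependent inactivation.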

[4] = Ratio of Kinetic constant (Kcat) / Inactivation constant (Kinact) of the MAO B; Inactive; outline: as §2
[5] = target: T1, Amine oxidase [flavin-containing] B; test: Kinetic constant (KI) was calculated by inhibition of monoamino oxidase B (MAO B); Inactive; outline: as §1
[6] = target: T1, Amine oxidase [flavin-containing] B; test: Kinetic constant was calculated by inhibition of monoamino oxidase B (MAO B); Inactive; outline: as §1
[7] = Ratio of Kinetic constant (Kcat) / Inactivation constant (Kinact) of the MAO B
Outline: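 Bovine MAO B. For kcat, the enzyme was incubated for 1–2 min at 25 °C with several substrate concentrations in 100 mM Tris-HCl, pH 9.00. H2O2 was read as A596 after leuco crystal violet, peroxidase and pH 4.5 acetate were added, and kcat was taken from Hanes plots. For kinact, enzyme was incubated with varied inactivator concentrations (Tris-HCl, pH 9.00, 25 °C), and aliquots were assayed periodically.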

SMILES | Ki [1] | Ki [2] | Ratio [3] | Ratio [4] | Ki [5] | Ki [6] | Ratio [7]
CCCCCNCCC#N | 4.94 mM | 5.79 mM | 9091 | – | – | – | –
CCCCCNCC(=O)O | – | – | – | Not Active | Not Active | Not Active | –
CCCCCNCC#N | 4.94 mM | 14 mM | 3394 | – | – | – | –
CCCCCNCC(=O)OCC | 2 mM | 14.2 mM | – | – | – | – | 4435
CCCCCNCC(N)=O [MILACEMIDE] | 1.08 mM | 0.94 mM | – | – | – | – | 26289
